# HUVEC inhibit: blocks proliferation of human endothelial cells; HUVEC proliferation, CellTiter-Glo luminescence, 72 h; hits give low values; viability, % at 10 µM (by protocol); hit rate 1.1% among 86,000; AID 648;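 active means viability at or below 30%; inactive means viability above 30%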;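 further: 100% = median luminescence of DMSO-only cell control wells on each plate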
# H69AR inhibit: growth inhibitors of human H69AR lung tumor cells; hit rate 6% among 85,000; H69AR lung tumor viability, ATP luminescence, 72 h; hits give low values; viability, % at 10 µM;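 active means viability at or below 40%; inactive means viability above 40%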;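 further: multidrug resistant small cell line overexpressing MRP-1 efflux transporter; 100% = mean luminescence of untreated control wells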
# cytoskel mod: alters cytoskeleton assembly in HUVEC cells | HUVEC TNFa F-actin phalloidin imaging, high content | inhibition, % at 2 µM | hit rate 0.18% among 91,000 | AID 836;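 active means inhibition above the batch mean plus 3 SD and confirmed as a hit by visual image inspection, cut at about 30% in these data, passing the limit was not always enough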
# Pyk2 oligo antag: antagonists of human Pyk2 oligomerization. hit rate 0.83% among 99,000. Q293 cells, Pyk2 FERM NanoBiT luminescence; hits give low values. Q14289. z-score (the deposit names both 25 µM and 10 µM). AID 1347419;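 active means Z-score of -3 or lower, scaled per plate to the spread of control and sample wells; inactive means z-score above -3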;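 further: negative z-score means lost luminescence so less FERM oligomerization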
# Jurkat viability: cytotoxicity toward Jurkat cells; Jurkat E6.1 viability, ATP luminescence, 48 h; inhibition, % at 4 µM; hit rate 1.2% among 56,000; AID 463;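 active means inhibition above the mean inhibition of all tested compounds plus 3 SD, cut at about 28% in these data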
# Fibroblast inh: blocks proliferation of human lung fibroblasts; LL 47 human lung fibroblast viability, ATP luminescence; hits give low values; viability, % at 10 µM; hit rate 1.1% among 85,000; AID 719;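 active means viability at or below 50% in the single dose screen; inactive means viability above 50%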;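 further: compound exposure lasted 72 h before the ATP readout; 100% = median luminescence of untreated cell-only wells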
#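 Times – overnight cell rest, 72 h compound treatment at 37 °C · Test system – human lung fibroblast line LL 47, low passage · Amount – 1,150 cells in each well · Controls – cell-only wells, no compound · Doses – 0.1% DMSO in all compound wells · Measured by – CellTiter-Glo luminescence · Buffer or medium – IMEM plus 15% FBS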
# Starred values were filed as active, the others as inactive; / = no result given. Rows were chosen to be rich in hits. Some 6% of all compounds tested hit in one or more screens of this group.
SMILES,HUVEC inhibit,H69AR inhibit,cytoskel mod,Pyk2 oligo antag,Jurkat viability,Fibroblast inh
CN1CCc2c(sc3c2C(=O)NC(c2cn(Cc4ccccc4)c4ccccc24)N3)C1 (centres undefined),67.7,3.4*,-0.2,0.69,7.7,52.5
Cc1cccc(/C=N/n2c(C)cc(C)c(C#N)c2=O)c1,97.8,97.5,-19.9,-0.59,/,106.7
COc1ccc(CCNC(=O)C2CCN(C(=O)N(C)C)CC2)cc1OC,83.2,98.5,/,1.86,-10.2,105.0
c1ccc2c(c1)oc1c(Nc3ccc(CN4CCOCC4)cc3)ncnc12,5.4*,3.5*,25.0,-0.02,12.8,97.9
CC(=O)Cc1nsc(NC(=O)c2ccc(-c3cccc(C(F)(F)F)c3)o2)n1,66.1,21.4*,8.1,-0.42,3.2,99.7
COc1ccc(-c2coc3c(CN4CCCCC4)c(O)c(CN4CCCCC4)c(O)c3c2=O)cc1,84.9,7.2*,/,/,3.4,85.4
COc1ccc(NC(=O)CSc2nnc(Cc3cccs3)n2-c2ccc(C)cc2)cc1,88.1,40.3,2.6,-2.59,/,92.5
CCOC(=O)N1CCN(C(=O)CSc2cc(C)nc3c(-c4ccccc4OC)c(C)nn23)CC1,99.5,38.6*,8.9,-0.27,-6.6,101.7
COc1cc2nc(SCC(=O)NC3CC3)n(CCC3=CCCCC3)c(=O)c2cc1OC,24.8*,33.6*,-7.5,/,-3.2,76.2
CCSc1nnc(NC(=O)C(CC)(C(F)(F)F)C(F)(F)F)s1,73.4,35.6*,-18.1,-2.31,/,94.6
COc1ccccc1NC(=O)Cn1nnc(-c2ccccc2NC(=O)c2cc3ccccc3oc2=O)n1,/,/,-27.6,0.25,/,/
CC1CCCC(C)N1C(=O)c1ccccc1Nc1ccc(SC(F)F)cc1 (centres undefined),/,/,2.8,-1.79,/,/
Cn1c(SCC(=O)c2ccc3c(c2)OCCO3)nnc1C1CC1,88.0,106.5,-5.7,0.36,/,107.9
O=c1[nH]n(-c2cccc3cccnc23)c(=O)c2ccccc12,92.6,/,30.5,-0.37,-2.8,99.7
COC(=O)C1=C(Nc2ccc(C)cc2)C=C(C)C(C(=O)OC)C1c1ccc(OC)cc1 (centres undefined),66.8,23.9*,-1.4,-1.84,/,62.2
COc1ccc(OC)c(Nc2cc(-c3ccccc3)nc(N)n2)c1,43.6,25.1*,-6.8,/,97.7*,63.7
COc1ccc(-c2nnc(NC(=O)C(C)C)o2)cc1,93.0,86.1,-2.3,/,-2.0,95.2
C#CCN1C(=O)C(O)(CC(=O)c2ccc(OC)c(OC)c2)c2ccccc21 (centres undefined),101.8,40.9,14.5,-0.27,-0.2,97.7
Cc1ccc(N(CN2CCCC2=O)C(=O)c2ccc(OC(C)C)cc2)cc1,/,/,-10.5,-1.06,0.0,/
CC1CCC(NC(=O)C2CCC(CNS(=O)(=O)c3cccc4nsnc34)CC2)CC1 (centres undefined),43.5,17.2*,-10.9,/,/,67.1
O=C(NCc1cccs1)C1CCN(c2ccc(S(=O)(=O)N3CCOCC3)cc2Cl)CC1,53.7,17.6*,-10.9,-0.09,91.1*,58.7
O=C(Cn1c(SCC(=O)N2CCc3ccccc32)nc2ccccc21)NC1CCCC1,76.3,28.6*,21.8,-1.61,/,102.7
O=c1oc2ccccc2c(Nc2ccc3ccccc3c2)c1[N+](=O)[O-],58.8,18.9*,-4.5,-1.6,/,90.5
CC(Sc1nnc(-c2cccs2)n1Cc1ccccc1)C(=O)NCc1ccc2c(c1)OCO2 (centres undefined),78.6,30.3*,/,-0.59,/,87.2
COc1ccc(-c2cc(=O)n(-c3nc4ccccc4[nH]3)[nH]2)cc1,10.0*,39.7*,-12.2,-0.69,-3.6,61.3
SMILES,HUVEC inhibit,H69AR inhibit,cytoskel mod,Pyk2 oligo antag,Jurkat viability,Fibroblast inh
OCCN1CCN(Cc2cc(Cl)c3cccnc3c2O)CC1,81.2,36.9*,-9.7,0.04,/,54.3
CS(=O)(=O)N(Cc1ccccc1)c1ccc(C(=O)NC2CCCCC2O)cc1 (centres undefined),98.8,101.2,2.5,-0.04,4.3,97.6
O=C1C(=O)N(CCCn2ccnc2)C(c2cccnc2)/C1=C(/O)c1ccc(Cl)cc1 (centres undefined),104.6,100.7,/,/,4.9,108.4
COc1ccc(CC(=O)Nc2ccc(-c3noc(COc4ccccc4C)n3)cc2)cc1,97.1,84.1,/,0.47,8.7,101.9
COc1ccccc1Nc1nc(N)nc(CN2CCOCC2)n1,106.2,61.6,/,/,-10.4,95.8
COc1ccc(N2C(=O)c3ccccc3NC2c2ccc(OC)c(CSc3ccccn3)c2)cc1 (centres undefined),/,/,-14.5,-3.25*,/,/
O=C(CSc1nnc(COc2cccc3cccnc23)o1)N1CCc2ccccc21,97.4,51.4,-12.2,0.89,1.8,93.6
COC(=O)c1cc2ccsc2n1CC(=O)Nc1cc(Cl)ccc1OC,/,/,20.5,-2.46,86.0*,/
CC(=O)n1c(Cl)c(NC(=O)CCl)c2ccccc21,92.5,1.5*,-2.8,0.8,/,64.3
COc1cccc(C2=NOC(C(=O)NC(C)C)C2)c1 (centres undefined),95.2,99.3,31.2,0.55,-0.9,98.8
O=C(Nc1sc2c(c1C(=O)O)CCC2)c1ccco1,/,/,-13.0,-0.02,/,/
Cc1ccsc1/C=C/c1ccc2cccc(O)c2n1,62.1,17.7*,23.9,-0.28,/,44.9*
CC1CCC(NC(=O)C2c3ccccc3C(=O)N2Cc2cccs2)CC1 (centres undefined),/,/,/,0.5,/,/
N#Cc1ccccc1Sc1ccccc1C(=O)OCc1nnc(-c2ccccc2)o1,91.7,75.0,-61.9,-3.69*,3.6,101.2
COc1ccc2[nH]c3nc(SCc4nnc(-c5ccccc5)o4)nnc3c2c1,65.3,9.3*,-23.4,-0.25,3.0,101.2
CC(C)(C)NC(=O)C1N(c2cccnc2)C(=O)C2C(C(=O)Nc3ccccc3F)C3(C)C=CC21O3 (centres undefined),/,/,72.5*,-0.19,-2.5,/
CCc1cccc2c(C(=O)Cn3nnc(-c4ccc(OC)c(OC)c4)n3)c[nH]c12,80.4,39.3*,14.4,-1.85,/,92.6
OCCN1CCN(CCCN2c3ccccc3Sc3ccc(Cl)cc32)CC1,1.8*,1.5*,/,/,/,28.2*
CCCNC(=O)COc1ccc(S(=O)(=O)Nc2ccc(C)cc2)cc1,97.0,98.8,-2.1,0.84,/,115.8
O=C1CSC(c2cn(-c3ccccc3)nc2-c2cc3ccccc3oc2=O)N1Cc1ccccc1 (centres undefined),77.2,24.3*,/,-2.38,/,100.4
CCCOP(=O)(OCCC)c1c([N+](=O)[O-])cc(C(F)(F)F)cc1[N+](=O)[O-],11.5*,39.0*,16.3,0.66,/,18.6*
COc1cccc2cc(C(=O)N3CCc4ccccc4C3)c(=O)oc12,108.3,88.9,/,-0.11,-0.1,93.2
C=CCSc1nc(C)cc(/C=C\c2ccccc2)c1C#N,/,/,-11.2,-0.07,/,/
CCOCCOC(=O)c1[nH]c2c(c1C)C(=O)CC(c1ccc(N(C)C)cc1)C2 (centres undefined),/,/,1.7,/,0.8,/
